The source of these data is publication PMC7316614 (ACS nano, 2020).

Data set [1] concerns HS-5 cells. Kind of data set: Cell viability / cytotoxicity. Format: cell-based.
A short description of data set [2]: Drug loading efficiency. Format: physicochemical. The conditions noted are these: determined from the LE%.
In data set [3] the test system is HepG2 cells. In words: Cell viability / cytotoxicity. In kind it is cell-based. The gist of the method:
(§1)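 HeLa and HepG2 grown in MEM with 10% (vol/vol) FBS and 0.5% (vol/vol) each penicillin and streptomycin, at 37 °C under 5% CO2. IC50 taken on the 2nd day of exposure to the test compound. Means ± SD from n > 3 independent experiments; significance by t-test.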

The subject of data set [4] is HepG2 cells. In words: Mitochondrial membrane potential by Rhodamine 123. Format: cell-based. The conditions noted are these: 50 μM, 48 h.
The test system of data set [5] is HeLa cells. In words: Cell viability / cytotoxicity. In kind it is cell-based. As to conditions: Flag-(C16)2 alone, 48h. The procedure, abridged: as §1
In data set [6] the test system is cytochrome c in HeLa cells. In words: Cytochrome c in cytosol, Western blot. In kind it is cell-based. As to conditions: different concentration, Figure S17. The gist of the method: (§2)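 Cells were exposed to the test compound for 48 h (HepG2: 100, 50, 25 and 0 μM). The cytosol fraction was blotted for cytochrome c. Protein was quantified by Coomassie, and 20 μg per lane was run on SDS-PAGE and transferred to PVDF. Bands were quantified by densitometry. Data are means ± SD, n > 3, t-test.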

Data set [7] is described as follows: Self-assembly. In kind it is physicochemical. The conditions noted are these: 50 μM.
Data set [8] relates to cytochrome c in HepG2 cells. In words: Cytochrome c in cytosol, Western blot. In kind it is cell-based. As to conditions: 100, 50, 25 μM, 48 h. The gist of the method: as §2
Data set [9] in a line: Critical micelle concentration. The conditions noted are these: Figure S6. Format: physicochemical.
Data set [10] deals with enterokinase (ENTK) (Homo sapiens, UniProt P98073). In words: Enzymatic cleavage by ENTK. In kind it is biochemical. The conditions noted are these: Flag-(C16)2 at 200 μM (above CMC), Figure S7D.
enterokinase (ENTK), sequence (P98073 whole entry, species assumed): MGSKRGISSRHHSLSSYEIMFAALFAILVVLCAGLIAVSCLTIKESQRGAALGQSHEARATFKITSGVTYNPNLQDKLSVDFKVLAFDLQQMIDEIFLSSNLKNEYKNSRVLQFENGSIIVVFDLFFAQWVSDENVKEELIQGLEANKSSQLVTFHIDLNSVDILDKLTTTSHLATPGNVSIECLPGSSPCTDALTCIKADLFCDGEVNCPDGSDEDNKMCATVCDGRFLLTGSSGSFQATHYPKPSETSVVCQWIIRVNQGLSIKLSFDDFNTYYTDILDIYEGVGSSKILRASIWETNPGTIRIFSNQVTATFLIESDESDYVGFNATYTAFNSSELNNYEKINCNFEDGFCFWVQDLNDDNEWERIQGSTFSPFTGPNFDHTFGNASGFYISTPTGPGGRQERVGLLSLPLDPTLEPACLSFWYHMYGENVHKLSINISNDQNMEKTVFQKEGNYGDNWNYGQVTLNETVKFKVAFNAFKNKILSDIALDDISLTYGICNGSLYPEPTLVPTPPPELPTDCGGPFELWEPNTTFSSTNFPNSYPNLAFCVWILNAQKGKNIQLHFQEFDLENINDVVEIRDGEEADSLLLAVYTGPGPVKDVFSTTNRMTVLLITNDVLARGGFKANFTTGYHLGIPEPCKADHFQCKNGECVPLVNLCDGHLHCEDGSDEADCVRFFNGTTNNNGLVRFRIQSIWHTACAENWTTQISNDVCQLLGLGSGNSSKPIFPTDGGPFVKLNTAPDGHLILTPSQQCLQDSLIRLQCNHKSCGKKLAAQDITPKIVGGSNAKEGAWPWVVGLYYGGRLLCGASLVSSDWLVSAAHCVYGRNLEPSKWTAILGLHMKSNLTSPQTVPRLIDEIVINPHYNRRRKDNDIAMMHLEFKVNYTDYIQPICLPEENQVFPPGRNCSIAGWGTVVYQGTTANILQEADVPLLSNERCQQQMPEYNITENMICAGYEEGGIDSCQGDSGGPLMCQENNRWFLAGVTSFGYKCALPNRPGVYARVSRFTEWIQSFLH
Data set [11] concerns HepG2 cells. Kind of data set: Mitochondrial accumulation, fluorescence imaging with MitoTracker. Format: cell-based. As to conditions: Flag-(C16)2, 48h.
Data set [12] deals with HeLa cells. In words: Mitochondrial membrane potential by Rhodamine 123. As to conditions: 48h, Rhodamine 123, Figure S15. Format: cell-based.
For data set [13], the system named is AML12 cells. In words: Cell viability / cytotoxicity. In kind it is cell-based.
Data set [14] can be described thus: Solubility of the enzymatic product. Format: physicochemical. The conditions noted are these: direct suspension of the enzymatic product.
For data set [15], the system named is HS-5 cells. Kind of data set: Multidrug resistance. As to conditions: normal cell line, Figure S5. Format: cell-based.

Peptide text beside a SMILES is read from it.

For `CCCCCCCCCCCCCCCCNC(=O)CC[C@H](NC(=O)CNC(=O)[C@H](CCCCN)NC(=O)[C@H](CC(=O)O)NC(=O)[C@H](CC(=O)O)NC(=O)[C@H](CC(=O)O)NC(=O)[C@H](CC(=O)O)NC(=O)[C@H](CCCCN)NC(=O)[C@H](Cc1ccc(O)cc1)NC(=O)[C@@H](N)CC(=O)O)C(=O)NCCCCCCCCCCCCCCCC` [Flag-(C16)2] (HELM PEPTIDE1{D.Y.K.D.D.D.D.K.G.E.[CCCCCCCCCCCCCCCCN[*:1]]}|CHEM1{[CCCCCCCCCCCCCCCCN[*:1]]}$PEPTIDE1,CHEM1,10:R3-1:R1$$$V2.0), in [1], the “cell death, HS-5” value is listed as “hardly induces cell death”. Further, the “encapsulation capacity (EC)” value in data set [2] is on record as 66.7 μg CLRP in per mg Flag-(C16)2 micelles. For the same compound, the “cell viability, HepG2” value in [3] (Flag-(C16)2 alone, 48h) was “decrease of cell viability”. Moreover, the “mitochondrial membrane potential, HepG2” value in data set [4] was “reduced mitochondrial membrane potential”. Further, the “cell viability, HeLa” value in data set [5] is “decrease of cell viability”. The “cytochrome c in the cytosol, HeLa” value in data set [6] is reported as “increased cytochrome c”. Also, the “self-assembly after adding ENTK” value in data set [7] (ENTK, 24 h, 37 °C, static light scattering) is “larger micelle-like aggregates”. In data set [7] (before ENTK), the self-assembly in solution result is “self-assembles into nanoparticles”. In addition, the “cytochrome c in the cytosol, HepG2” value in data set [8] was “increased cytochrome c”. Further, the “critical micelle concentration (CMC)” value in data set [9] amounted to 43 µM. In [10], the “hydrolysis by ENTK” value is “hydrolyzes”. Further, in [11], the “mitochondrial morphology, HepG2” value was “fragmental mitochondria”. For the same compound, in data set [12], the “mitochondrial membrane potential, HeLa” value is given as “reduced mitochondrial membrane potential”. In addition, in data set [13], the “cell death, AML12” value is given as “hardly induces cell death”.
Regarding Gly-Glu-(C16)2, the solubility entry in data set [14] is “poor solubility”.
As for `O=C(N[C@H](CO)[C@H](O)c1ccc([N+](=O)[O-])cc1)C(Cl)Cl` [CLRP, chloramphenicol, reference compound], the “change of MDR, HS-5” value in data set [15] is “Neither CLRP nor CLRP mixed with Flag-(C16)2 significantly change the MDR”. Further, the “cell viability, HepG2” value in data set [3] (free CLRP alone, Figure 2A) is “hardly suppresses the viability”.
